{"source": "paper PMC3085808", "about": "(Nutrition Research and Practice, 2011)", "key": {"[1]": {"target": "T1, angiotensin I-converting enzyme (ACE) (Oryctolagus cuniculus, UniProt P12822)", "T1 sequence (P12822 34-1310)": "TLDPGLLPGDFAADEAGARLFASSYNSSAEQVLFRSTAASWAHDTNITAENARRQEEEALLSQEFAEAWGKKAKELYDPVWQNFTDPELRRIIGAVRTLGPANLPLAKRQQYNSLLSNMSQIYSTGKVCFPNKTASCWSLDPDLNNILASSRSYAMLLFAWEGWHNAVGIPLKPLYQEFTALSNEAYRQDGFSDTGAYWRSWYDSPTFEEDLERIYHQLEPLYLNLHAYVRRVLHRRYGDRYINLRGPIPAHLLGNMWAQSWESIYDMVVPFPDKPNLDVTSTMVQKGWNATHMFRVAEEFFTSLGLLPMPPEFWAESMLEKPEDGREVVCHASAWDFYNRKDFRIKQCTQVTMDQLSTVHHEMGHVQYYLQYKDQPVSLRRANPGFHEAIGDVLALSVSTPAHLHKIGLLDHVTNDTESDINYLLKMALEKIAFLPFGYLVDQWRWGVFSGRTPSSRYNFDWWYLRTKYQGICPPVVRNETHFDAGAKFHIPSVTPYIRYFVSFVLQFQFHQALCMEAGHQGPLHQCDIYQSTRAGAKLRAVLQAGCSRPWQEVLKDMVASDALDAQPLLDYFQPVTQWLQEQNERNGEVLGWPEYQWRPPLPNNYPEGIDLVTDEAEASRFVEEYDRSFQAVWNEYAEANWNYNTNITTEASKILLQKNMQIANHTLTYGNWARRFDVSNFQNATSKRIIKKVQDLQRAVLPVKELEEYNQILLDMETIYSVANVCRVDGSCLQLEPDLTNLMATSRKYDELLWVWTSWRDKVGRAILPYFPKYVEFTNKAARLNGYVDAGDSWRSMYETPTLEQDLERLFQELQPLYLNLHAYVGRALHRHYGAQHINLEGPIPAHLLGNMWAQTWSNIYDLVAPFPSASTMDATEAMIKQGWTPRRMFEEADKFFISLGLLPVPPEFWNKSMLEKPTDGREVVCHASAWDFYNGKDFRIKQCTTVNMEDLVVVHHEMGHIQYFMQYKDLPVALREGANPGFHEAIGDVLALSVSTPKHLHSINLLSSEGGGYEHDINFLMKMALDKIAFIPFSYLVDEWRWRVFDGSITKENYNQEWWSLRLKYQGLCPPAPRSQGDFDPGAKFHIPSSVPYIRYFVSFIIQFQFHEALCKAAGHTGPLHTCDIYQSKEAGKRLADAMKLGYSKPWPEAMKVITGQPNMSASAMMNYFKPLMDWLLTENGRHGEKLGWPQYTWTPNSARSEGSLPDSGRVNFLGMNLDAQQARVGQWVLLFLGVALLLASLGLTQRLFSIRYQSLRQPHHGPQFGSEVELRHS", "experiment": "ACE inhibition pattern by Lineweaver-Burk plots", "format": "biochemical", "details": "substrate HHL", "method_in_brief": "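ACE kept constant while test compound (in 0.1% DMSO) and HHL substrate were both varied. Enzyme and compound were pre-incubated 10 min at 37℃, then HHL in 50 mM sodium borate with 500 mM NaCl, pH 8.3, was added for 60 min at 37℃. Stopped with 1 M HCl; hippuric acid extracted into ethyl acetate, dried, redissolved in water, A228. 0.1% DMSO control. Lineweaver-Burk plots, mean ± SD of three determinations.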"}, "EAhy926 cells [2]": {"tested_on": "EAhy926 cells", "experiment": "Nitric oxide", "format": "cell-based, human", "details": "24 h, P < 0.05", "method_in_brief": "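EAhy926 cells at 1.5 × 10^5 cells/well were treated 24 h with a range of test compound concentrations in 0.1% DMSO, with 0.1% DMSO as control. Supernatant nitrite: supernatant mixed 1:1 with Griess reagent (0.1% N-(1-naphthyl)-ethylenediamine, 1% sulfanilamide in 5% phosphoric acid), 10 min at room temperature, A550 against a sodium nitrite standard curve. Mean ± SD of three determinations; one-way ANOVA with Duncan's test, P < 0.05.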"}, "EAhy926 cells [3]": {"tested_on": "EAhy926 cells", "experiment": "Cell viability, MTT assay", "format": "cell-based, human", "method_in_brief": "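EAhy926 cells grown in DMEM with 10% heat-inactivated calf serum, penicillin and streptomycin at 37℃, 5% CO2. Seeded at 1.0 × 10^5 cells/ml, held 16 h, then exposed 24 h to a range of test compound concentrations in 0.1% DMSO. MTT (2 mg/ml stock) added for 4 h; formazan dissolved in DMSO, A540. Viability as % of 0.1% DMSO control; mean ± SD of three determinations.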"}, "[4]": {"tested_on": "glycosidases from the viscera of the turban shell Turbo cornutus", "details": "cited from earlier work"}}, "data": [{"smiles": "Oc1cc(O)cc(Oc2c(O)cc(O)c3c2Oc2c(O)cc(Oc4c(O)cc(Oc5c(O)cc(O)c6c5Oc5c(O)cc(O)cc5O6)cc4O)cc2O3)c1", "note": "[Dieckol, dieckol]", "values": [{"measurement": "ACE inhibition mode", "setting": "[1]", "result": "non-competitive inhibitor"}, {"measurement": "Concentrations with inducible effect on the production of NO", "setting": "EAhy926 cells [2]", "result": "higher than 0.27 mM"}, {"measurement": "Cytotoxic effect", "setting": "EAhy926 cells [3]", "result": "no cytotoxic effect"}, {"measurement": "Survival rate of cells", "setting": "EAhy926 cells [3]; 24 h, all of the concentrations used", "result": "higher than 95%"}, {"measurement": "Glycosidase inhibition mode", "setting": "[4]", "result": "non-competitive inhibitor"}]}]}
